This is an account of results in publication PMC6720533 (Biomolecules & Therapeutics, 2019).

One assay concerns the target p70S6K (Homo sapiens, UniProt P23443). Briefly: Kinase activity screening. It is filed as biochemical. The settings on record: FX-9 at 2.5 μM, ATP at Km (15 μM). The gist of the method: (§1)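 Radiometric kinase-panel screen of 58 human kinases, measuring substrate phosphorylation. […] Activity is given as % of the mean positive-control kinase activity (100%). Below 30% counts as a strong hit, 30–70% as a partial hit, and above 70% as no hit.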

The next assay addresses CHK1 (Homo sapiens, UniProt O14757). Nature of the assay: Kinase activity screening. It is filed as biochemical. The settings on record: FX-9 at 2.5 μM, ATP at Km (90 μM). The gist of the method:
(§2)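 Radiometric substrate-phosphorylation screen covering a panel of 58 human kinases run by a contract service. […] Activity is given as a percentage of mean activity in positive control samples (100%). Values <30% were scored strong hits, 30–70% partial hits and >70% no hit.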

The next assay has as its target PAK2 (Homo sapiens, UniProt Q13177). Nature of the assay: Kinase activity screening. The settings on record: FX-9 at 2.5 μM, ATP at Km (90 μM). Type of assay: biochemical. A digest of the protocol: as §2
A further assay concerns pAKT. Briefly: Western blot, SEM cells. Type of assay: cell-based, human. The settings on record: 2.5 μM or 5.0 μM, 48 h. A digest of the protocol: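 SEM or RS4;11 cells took DMSO, 2.5 or 5.0 μM test compound for 48 h. Cells (1–5×10^6) were lysed in RIPA buffer with sonication, run on SDS gels, blotted to PVDF and imaged by near-infrared fluorescence. Bands were normalised to GAPDH, and the phospho/total protein ratio was set relative to DMSO control (=1).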
In general terms: Immunoblotting shows a protein as a band on a membrane.

In the next assay the test system is SEM cells. Nature of the assay: Proliferation, viable cell count by trypan blue exclusion. The settings on record: 72 h. Type of assay: cell-based, human. The gist of the method: (§3)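 Human B-ALL (SEM, RS4;11) and T-ALL (Jurkat, CEM) lines were grown with 10% heat-inactivated FBS and penicillin/streptomycin at 37°C, 5% CO2. Cells took test compound at 0.1–5.0 μM (methods: 0.5–5.0 μM) or DMSO for up to 72 h. Viable cells were counted by trypan blue exclusion and expressed relative to control (100%). IC50 came from three separate experiments, each in triplicate.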

The target in the next assay is KDR (Homo sapiens, UniProt P35968). Nature of the assay: Kinase activity screening. It is filed as biochemical. The settings on record: FX-9 at 2.5 μM, ATP at Km (90 μM). A digest of the protocol:
as §2

The target in a further assay is MST1 (Homo sapiens, UniProt Q13043). Nature of the assay: Kinase activity screening. Type of assay: biochemical. The settings on record: FX-9 at 2.5 μM, ATP at Km (90 μM). The gist of the method: as §2
The target in a further assay is Plk3 (Homo sapiens, UniProt Q9H4B4). Nature of the assay: Kinase activity screening. It is filed as biochemical. The settings on record: FX-9 at 2.5 μM, ATP at Km (70 μM). The gist of the method:
as §1

A further assay deals with CDK6/cyclinD3 (Homo sapiens, UniProt Q00534). Briefly: Kinase activity screening. The settings on record: FX-9 at 2.5 μM, ATP at Km (200 μM). Type of assay: biochemical. The gist of the method: as §2
The target of the next assay is CK2α2 (Homo sapiens, UniProt P19784). Briefly: Kinase activity screening. Type of assay: biochemical. The settings on record: FX-9 at 2.5 μM, ATP at Km (10 μM). The gist of the method:
as §2

Another assay addresses PI3 Kinase (p120g) (Homo sapiens, UniProt P48736). Briefly: Kinase activity screening. Type of assay: biochemical. The settings on record: FX-9 at 2.5 μM, ATP at Km (100 μM). A digest of the protocol: as §2
For assay [1], the system named is RS4;11 cells. Nature of the assay: Cell morphology, May Grünwald Giemsa staining. The settings on record: 48 h. Type of assay: cell-based, human.
In a further assay the target is CaMKI (Homo sapiens, UniProt Q14012). Nature of the assay: Kinase activity screening. The settings on record: FX-9 at 2.5 μM, ATP at Km (200 μM). It is filed as biochemical. A digest of the protocol: as §2
The target of a further assay is JAK2 (Homo sapiens, UniProt O60674). Nature of the assay: Kinase activity screening. Type of assay: biochemical. The settings on record: FX-9 at 2.5 μM, ATP at Km (45 μM). The gist of the method:
as §2

A further assay deals with cleaved caspase 3. Nature of the assay: Western blot, RS4. The settings on record: RS4;11, 2.5 μM and 5.0 μM, 48 h. Type of assay: cell-based, human. A digest of the protocol:
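SEM and RS4;11 cells were exposed to 2.5 or 5.0 μM test compound, or DMSO, for 48 h. Lysates of 1–5×10^6 cells were made in RIPA buffer with sonication. Cleaved caspase 3 was detected by western blot on PVDF with near-infrared imaging, using GAPDH as loading control.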

A further assay concerns the target DRAK1 (Homo sapiens, UniProt Q9UEE5). Nature of the assay: Kinase activity screening. It is filed as biochemical. The settings on record: FX-9 at 2.5 μM, ATP at Km (10 μM). The gist of the method:
as §2

The next assay has as its target PKG1α (Homo sapiens, UniProt Q13976). Briefly: Kinase activity screening. The settings on record: FX-9 at 2.5 μM, ATP at Km (90 μM). It is filed as biochemical. A digest of the protocol: as §1
In another assay the target is Mnk2 (Homo sapiens, UniProt Q9HBH9). Briefly: Kinase activity screening. Type of assay: biochemical. The settings on record: FX-9 at 2.5 μM, ATP at Km (120 μM). A digest of the protocol: as §2
For assay [2], the system named is RS4;11 cells. Briefly: Proliferation, viable cell count by trypan blue exclusion. It is filed as cell-based, human. A digest of the protocol:
as §3

A further assay has as its target CDK2/cyclinA (Homo sapiens, UniProt P24941). Nature of the assay: Kinase activity screening. Type of assay: biochemical. The settings on record: FX-9 at 2.5 μM, ATP at Km (45 μM). The gist of the method: as §2

The structures appear in SMILES notation.

Sequence of MST1 (Q13043 whole entry): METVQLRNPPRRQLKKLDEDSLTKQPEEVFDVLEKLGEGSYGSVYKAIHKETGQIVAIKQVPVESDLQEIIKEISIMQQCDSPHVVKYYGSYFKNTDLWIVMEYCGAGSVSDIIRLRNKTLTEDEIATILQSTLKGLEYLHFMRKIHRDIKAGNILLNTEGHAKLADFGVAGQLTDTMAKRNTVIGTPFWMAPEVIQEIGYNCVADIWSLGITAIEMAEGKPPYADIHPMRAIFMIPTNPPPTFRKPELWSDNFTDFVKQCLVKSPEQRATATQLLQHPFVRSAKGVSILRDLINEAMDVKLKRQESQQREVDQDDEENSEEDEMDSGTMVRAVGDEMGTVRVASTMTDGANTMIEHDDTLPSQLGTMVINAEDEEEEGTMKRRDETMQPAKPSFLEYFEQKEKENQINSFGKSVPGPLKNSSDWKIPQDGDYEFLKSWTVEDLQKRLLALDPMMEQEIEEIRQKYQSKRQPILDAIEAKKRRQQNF
Sequence of CaMKI (Q14012 whole entry): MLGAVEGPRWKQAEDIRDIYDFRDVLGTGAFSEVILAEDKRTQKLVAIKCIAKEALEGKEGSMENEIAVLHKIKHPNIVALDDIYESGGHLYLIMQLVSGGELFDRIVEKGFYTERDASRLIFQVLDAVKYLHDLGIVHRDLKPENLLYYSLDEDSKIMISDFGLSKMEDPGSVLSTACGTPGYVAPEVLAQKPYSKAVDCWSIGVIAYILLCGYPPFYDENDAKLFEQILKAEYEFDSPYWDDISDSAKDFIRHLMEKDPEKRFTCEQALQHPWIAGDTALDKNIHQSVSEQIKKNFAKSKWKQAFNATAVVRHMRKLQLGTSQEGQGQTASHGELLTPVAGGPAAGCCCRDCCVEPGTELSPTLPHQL
Sequence of KDR (P35968 20-1356): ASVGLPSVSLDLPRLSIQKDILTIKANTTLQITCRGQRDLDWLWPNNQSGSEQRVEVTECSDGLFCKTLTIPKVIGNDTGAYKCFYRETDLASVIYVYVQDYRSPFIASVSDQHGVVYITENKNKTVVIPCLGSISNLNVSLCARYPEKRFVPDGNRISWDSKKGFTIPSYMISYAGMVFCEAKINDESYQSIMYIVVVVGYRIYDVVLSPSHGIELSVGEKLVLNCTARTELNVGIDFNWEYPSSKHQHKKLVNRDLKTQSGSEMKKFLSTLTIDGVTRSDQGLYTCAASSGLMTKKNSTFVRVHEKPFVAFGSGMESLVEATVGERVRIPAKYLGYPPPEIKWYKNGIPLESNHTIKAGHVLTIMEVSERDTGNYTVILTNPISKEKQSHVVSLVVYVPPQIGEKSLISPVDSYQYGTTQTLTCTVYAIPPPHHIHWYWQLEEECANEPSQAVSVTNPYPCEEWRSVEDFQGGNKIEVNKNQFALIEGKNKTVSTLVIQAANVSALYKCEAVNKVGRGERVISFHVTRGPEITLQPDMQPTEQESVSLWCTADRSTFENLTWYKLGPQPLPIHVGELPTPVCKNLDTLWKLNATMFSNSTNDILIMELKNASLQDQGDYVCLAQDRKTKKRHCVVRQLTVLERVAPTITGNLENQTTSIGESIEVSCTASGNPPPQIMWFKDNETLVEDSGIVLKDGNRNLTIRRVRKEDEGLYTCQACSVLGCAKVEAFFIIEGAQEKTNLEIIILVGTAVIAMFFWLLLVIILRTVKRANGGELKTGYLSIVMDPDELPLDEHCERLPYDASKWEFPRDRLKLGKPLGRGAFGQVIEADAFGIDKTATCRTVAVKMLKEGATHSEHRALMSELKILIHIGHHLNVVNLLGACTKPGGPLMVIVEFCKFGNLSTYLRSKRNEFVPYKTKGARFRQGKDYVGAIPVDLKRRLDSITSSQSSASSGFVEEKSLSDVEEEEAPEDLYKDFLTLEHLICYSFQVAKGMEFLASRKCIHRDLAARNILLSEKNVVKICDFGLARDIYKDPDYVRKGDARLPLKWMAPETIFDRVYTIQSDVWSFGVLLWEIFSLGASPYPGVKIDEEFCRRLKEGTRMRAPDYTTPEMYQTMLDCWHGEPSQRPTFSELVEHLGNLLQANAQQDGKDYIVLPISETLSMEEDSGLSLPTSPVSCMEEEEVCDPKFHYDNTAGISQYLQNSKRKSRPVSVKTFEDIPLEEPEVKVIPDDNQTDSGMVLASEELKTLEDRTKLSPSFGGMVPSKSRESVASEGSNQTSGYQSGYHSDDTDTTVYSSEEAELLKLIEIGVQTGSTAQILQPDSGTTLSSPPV
Sequence of Plk3 (Q9H4B4 whole entry): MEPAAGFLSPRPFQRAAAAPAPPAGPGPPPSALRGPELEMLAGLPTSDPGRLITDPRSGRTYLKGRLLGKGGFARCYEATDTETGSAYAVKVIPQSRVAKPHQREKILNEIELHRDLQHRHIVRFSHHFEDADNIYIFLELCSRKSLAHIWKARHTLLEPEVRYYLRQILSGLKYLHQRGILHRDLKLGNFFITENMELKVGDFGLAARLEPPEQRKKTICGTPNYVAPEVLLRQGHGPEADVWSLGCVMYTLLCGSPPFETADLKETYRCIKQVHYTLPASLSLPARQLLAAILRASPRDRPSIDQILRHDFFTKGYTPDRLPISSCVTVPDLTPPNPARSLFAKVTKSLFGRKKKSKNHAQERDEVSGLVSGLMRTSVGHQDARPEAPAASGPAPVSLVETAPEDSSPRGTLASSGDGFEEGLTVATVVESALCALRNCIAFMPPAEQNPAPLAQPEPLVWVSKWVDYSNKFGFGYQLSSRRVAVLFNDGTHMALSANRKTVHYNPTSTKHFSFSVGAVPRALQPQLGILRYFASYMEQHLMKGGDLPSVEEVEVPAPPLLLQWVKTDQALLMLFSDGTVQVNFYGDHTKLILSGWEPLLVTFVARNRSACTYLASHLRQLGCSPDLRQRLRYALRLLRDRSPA
Sequence of PI3 Kinase (p120g) (P48736 whole entry): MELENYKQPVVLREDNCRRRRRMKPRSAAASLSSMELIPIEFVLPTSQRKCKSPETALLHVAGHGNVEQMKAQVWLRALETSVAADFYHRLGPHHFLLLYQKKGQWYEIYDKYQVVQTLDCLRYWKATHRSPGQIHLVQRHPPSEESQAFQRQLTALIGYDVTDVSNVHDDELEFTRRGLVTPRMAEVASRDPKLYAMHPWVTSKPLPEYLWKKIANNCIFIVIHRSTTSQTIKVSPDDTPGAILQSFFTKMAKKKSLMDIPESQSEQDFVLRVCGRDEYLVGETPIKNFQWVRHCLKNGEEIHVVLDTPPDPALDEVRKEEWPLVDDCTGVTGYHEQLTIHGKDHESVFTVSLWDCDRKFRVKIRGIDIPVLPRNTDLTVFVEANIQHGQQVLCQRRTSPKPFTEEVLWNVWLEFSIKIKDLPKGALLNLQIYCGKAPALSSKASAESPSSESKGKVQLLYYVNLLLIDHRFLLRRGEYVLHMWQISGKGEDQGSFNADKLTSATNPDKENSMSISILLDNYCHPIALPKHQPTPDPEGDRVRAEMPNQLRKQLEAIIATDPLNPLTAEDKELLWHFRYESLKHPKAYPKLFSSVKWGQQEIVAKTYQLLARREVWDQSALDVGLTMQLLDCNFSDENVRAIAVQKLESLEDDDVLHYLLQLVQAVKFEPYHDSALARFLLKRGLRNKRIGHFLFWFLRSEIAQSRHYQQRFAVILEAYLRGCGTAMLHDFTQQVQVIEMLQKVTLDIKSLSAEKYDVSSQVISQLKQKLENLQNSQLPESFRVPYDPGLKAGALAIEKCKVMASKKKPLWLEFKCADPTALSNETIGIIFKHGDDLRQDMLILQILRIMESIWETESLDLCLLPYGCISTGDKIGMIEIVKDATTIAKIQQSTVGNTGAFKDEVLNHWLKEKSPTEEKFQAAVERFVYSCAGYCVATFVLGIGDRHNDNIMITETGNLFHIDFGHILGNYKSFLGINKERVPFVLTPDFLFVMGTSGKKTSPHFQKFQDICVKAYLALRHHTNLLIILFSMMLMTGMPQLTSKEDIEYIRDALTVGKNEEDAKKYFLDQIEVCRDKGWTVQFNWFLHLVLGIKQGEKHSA
Sequence of DRAK1 (Q9UEE5 whole entry): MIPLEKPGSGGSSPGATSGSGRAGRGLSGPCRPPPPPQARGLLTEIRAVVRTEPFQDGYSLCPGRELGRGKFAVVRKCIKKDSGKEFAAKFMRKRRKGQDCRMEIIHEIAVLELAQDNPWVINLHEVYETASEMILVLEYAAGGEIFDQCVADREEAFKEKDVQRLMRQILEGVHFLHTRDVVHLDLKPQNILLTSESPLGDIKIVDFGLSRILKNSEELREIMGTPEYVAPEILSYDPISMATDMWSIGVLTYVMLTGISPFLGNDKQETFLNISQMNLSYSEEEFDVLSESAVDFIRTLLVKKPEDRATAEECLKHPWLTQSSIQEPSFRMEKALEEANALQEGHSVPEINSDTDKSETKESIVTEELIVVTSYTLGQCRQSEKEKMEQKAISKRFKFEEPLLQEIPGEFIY
Sequence of PAK2 (Q13177 whole entry): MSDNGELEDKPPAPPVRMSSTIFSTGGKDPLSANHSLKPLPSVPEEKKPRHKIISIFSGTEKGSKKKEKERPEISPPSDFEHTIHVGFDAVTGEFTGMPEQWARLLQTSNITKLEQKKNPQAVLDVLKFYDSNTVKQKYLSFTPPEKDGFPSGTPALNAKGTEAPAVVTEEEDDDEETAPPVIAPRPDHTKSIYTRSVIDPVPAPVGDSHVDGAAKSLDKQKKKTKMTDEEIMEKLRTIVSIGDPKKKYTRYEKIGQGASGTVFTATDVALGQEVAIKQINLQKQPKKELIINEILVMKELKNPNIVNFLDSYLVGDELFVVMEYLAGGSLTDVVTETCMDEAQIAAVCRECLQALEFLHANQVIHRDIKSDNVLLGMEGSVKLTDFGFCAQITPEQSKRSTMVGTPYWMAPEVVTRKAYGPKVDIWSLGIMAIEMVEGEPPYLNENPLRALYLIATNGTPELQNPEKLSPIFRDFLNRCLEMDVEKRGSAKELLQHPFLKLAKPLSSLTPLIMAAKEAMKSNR

With `Cc1ccc(-c2cc3ccccc3c(N)n2)cc1` [FX-9, 3-(p-Tolyl)isoquinolin-1-amine], the “Kinase activity (% control)” value was 85 % control at p70S6K; 94 % control on CHK1; 88 % control at PAK2; 83 % control on KDR; 87 % control at MST1; 99 % control on Plk3. In addition, the “Kinase activity (% control)” value on CDK6/cyclinD3 came to 103 % control; on CK2α2 it was 95 % control; on PI3 Kinase (p120g), 98 % control; on CaMKI, 100 % control; on JAK2 it was 111 % control; at DRAK1 it was 81 % control. The “Kinase activity (% control)” value on PKG1α was 98 % control; on Mnk2, 90 % control; at CDK2/cyclinA, 90 % control. The “pAKT level (western blot)” value in the assay on pAKT is given as “reduced”. Also, the IC50 in the assay with SEM cells (Homo sapiens, read-out: IC50 based on proliferation) was found to be 1460 ± 10 nM; in the assay on RS4;11 cells [2] (Homo sapiens, RS4-11, 72 h, read-out: IC50 based on proliferation), 540 ± 20 nM. Moreover, the “Proliferation compared to control cells (=100%)” value in the assay with SEM cells (SEM, 0.5 μM) came to 69.5%; in the assay with RS4;11 cells [2] (RS4;11, 0.5 μM, 72 h), 60.0%. The “cellular morphology (light microscopy)” value was “increased amount of vacuoles and karyopyknosis” in the assay on RS4;11 cells [1] (RS4;11, 1.0 μM); “Extensive cytoplasmic vacuolization, karyopyknosis, and karyolysis” in the assay with RS4;11 cells [1] (RS4;11, 2.5 μM). Also, in the assay with cleaved caspase 3, the “cleaved caspase 3 protein (western blot)” value was “increased amount of cleaved caspase 3”.
